Measurements published in article PMC5538437 (Genes & Development, 2017).
Blank lines part the entries; values can stand above or below the molecule they belong to.

Experiments:
4EHP = experiment: Pull-down / coimmunoprecipitation with 4EHP in HEK293T cell lysates; type: binding, human; conditions: Western blot
In short: (§1)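 Streptavidin-bead pull-down from RNase A-treated HEK293T lysates of cells expressing V5-SBP-tagged 4EHP or eIF4E (wild type or mutants). Co-bound endogenous GYF2, 4E-T and 4E-BP1 were probed; for 4EHP, co-expressed GFP-4E-BP1 was also probed, with V5-SBP-MBP as negative control. Inputs and bound fractions were analysed by Western blot with anti-V5, anti-GFP, anti-GYF2 and other antibodies, using ECL detection.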

[1] = biological target: T1, 4EHP used for ITC, wild type (human, UniProt O60573 1-245); experiment: ITC
T1 sequence: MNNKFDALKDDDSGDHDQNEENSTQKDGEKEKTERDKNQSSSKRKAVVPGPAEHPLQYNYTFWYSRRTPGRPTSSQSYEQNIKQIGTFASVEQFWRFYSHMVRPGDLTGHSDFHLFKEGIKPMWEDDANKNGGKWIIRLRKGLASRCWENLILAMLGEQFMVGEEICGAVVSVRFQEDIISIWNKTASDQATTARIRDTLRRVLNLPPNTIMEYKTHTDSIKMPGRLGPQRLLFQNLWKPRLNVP

eIF4E = experiment: Pull-down / coimmunoprecipitation with eIF4E in HEK293T cell lysates; type: binding, human; conditions: streptavidin pull-down, Western blot
In short: as §1

4EHP S99N used for ITC = biological target: T2, 4EHP S99N used for ITC (human, UniProt O60573 1-245, S99N); experiment: ITC
T2 sequence: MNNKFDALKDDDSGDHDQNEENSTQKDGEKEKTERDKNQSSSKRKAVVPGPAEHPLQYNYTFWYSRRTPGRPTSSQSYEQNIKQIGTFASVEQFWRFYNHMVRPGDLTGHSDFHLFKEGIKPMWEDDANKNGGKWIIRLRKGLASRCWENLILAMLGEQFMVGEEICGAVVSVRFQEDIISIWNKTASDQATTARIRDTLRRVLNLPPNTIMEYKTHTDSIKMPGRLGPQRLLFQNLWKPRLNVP

[2] = biological target: T3, 4EHP-His6 (residues A52–F234), RE-LL mutant, of the competition assays (human, UniProt O60573 52-234, R103L | E149L); experiment: pull-down
T3 sequence: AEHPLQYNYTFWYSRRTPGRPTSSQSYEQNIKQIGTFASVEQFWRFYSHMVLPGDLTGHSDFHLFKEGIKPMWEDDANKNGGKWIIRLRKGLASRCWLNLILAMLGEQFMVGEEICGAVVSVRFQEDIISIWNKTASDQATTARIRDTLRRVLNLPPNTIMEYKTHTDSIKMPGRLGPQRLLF

endogenous GYF2 = experiment: Pull-down of GYF2 by tagged 4EHP in HEK293T cells; type: binding, human; conditions: Western blot
In short: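 Streptavidin pull-downs used HEK293T lysates containing RNase A and expressed V5-SBP-4EHP, wild type or mutants. V5-SBP-MBP was the negative control. Inputs (1–1.5%) and bound fractions (up to 30% for GYF2) were analysed by Western blot with anti-V5 and anti-GYF2 antibodies, using ECL detection.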

endogenous GYF1 = experiment: Pull-down of GYF1 by tagged 4EHP in HEK293T cells; type: binding, human; conditions: V5-SBP-4EHP, Western blot

B1: GYF1 A2+3*: GYF1 E86A, N95F; auxiliary site 2 mutant (listed as A2*) (protein, UniProt O75420 1-1035, looked up, variant E86A N95F)
GRB10-interacting GYF protein …: MAAETLNFGPEWLRALSGGGSVASPPPSPAMPKYKLADYRYGREEMLALYVKENKVPEELQDKEFAAVLQDEPLQPLALEPLTEEAQRNFSLSVFSVAVLRLMGKGAGPPLAGTSRGRGSTRSRGRGRGDSCFYQRSIEEGDGAFGRSPREIQRSQSWDDRGERRFEKSARRDGARCGFEEGGAGPRKEHARSDSENWRSLREEQEEEEEGSWRLGAGPRRDGDRWRSASPDGGPRSAGWREHGERRRKFEFDLRGDRGGCGEEEGRGGGGSSHLRRCRAPEGFEEDKDGLPEWCLDDEDEEMGTFDASGAFLPLKKGPKEPIPEEQELDFQGLEEEEEPSEGLEEEGPEAGGKELTPLPPQEEKSSSPSPLPTLGPLWGTNGDGDETAEKEPPAAEDDIRGIQLSPGVGSSAGPPGDLEDDEGLKHLQQEAEKLVASLQDSSLEEEQFTAAMQTQGLRHSAAATALPLSHGAARKWFYKDPQGEIQGPFTTQEMAEWFQAGYFSMSLLVKRGCDEGFQPLGEVIKMWGRVPFAPGPSPPPLLGNMDQERLKKQQELAAAALYQQLQHQQFLQLVSSRQLPQCALREKAALGDLTPPPPPPPQQQQQQLTAFLQQLQALKPPRGGDQNLLPTMSRSLSVPDSGRLWDVHTSASSQSGGEASLWDIPINSSTQGPILEQLQLQHKFQERREVELRAKREEEERKRREEKRRQQQQEEQKRRQEEEELFRRKHVRQQELLLKLLQQQQAVPVPPAPSSPPPLWAGLAKQGLSMKTLLELQLEGERQLHKQPPPREPARAQAPNHRVQLGGLGTAPLNQWVSEAGPLWGGPDKSGGGSSGLGLWEDTPKSGGSLVRGLGLKNSRSSPSLSDSYSHLSGRPIRKKTEEEEKLLKLLQGIPRPQDGFTQWCEQMLHTLSATGSLDVPMAVAILKEVESPYDVHDYIRSCLGDTLEAKEFAKQFLERRAKQKASQQRQQQQEAWLSSASLQTAFQANHSTKLGPGEGSKAKRRALMLHSDPSILGYSLHGSSGEIESVDDY
interaction with 4EHP in cells, overexpressed binding partner (4EHP; HEK293T cells, GFP-tagged protein and V5-SBP-4EHP): did not affect binding to overexpressed 4EHP in human cells

Kd [1]: 0.014 µM
Molecule: KYKLADYRYGREEMLALFLKDNKIPSDLLDKEFLPILQ [GYF2 C+L+NC peptide, ITC]

B2: 4E-T: Hs 4E-T Q9NRA8, full-length (1–985) (protein)
chain: MDRRSMGETESGDAFLDLKKPPASKCPHRYTKEELLDIKELPHSKQRPSCLSEKYDSDGVWDPEKWHASLYPASGRSSPVESLKKELDTDRPSLVRRIVDPRERVKEDDLDVVLSPQRRSFGGGCHVTAAVSSRRSGSPLEKDSDGLRLLGGRRIGSGRIISARTFEKDHRLSDKDLRDLRDRDRERDFKDKRFRREFGDSKRVFGERRRNDSYTEEEPEWFSAGPTSQSETIELTGFDDKILEEDHKGRKRTRRRTASVKEGIVECNGGVAEEDEVEVILAQEPAADQEVPRDAVLPEQSPGDFDFNEFFNLDKVPCLASMIEDVLGEGSVSASRFSRWFSNPSRSGSRSSSLGSTPHEELERLAGLEQAILSPGQNSGNYFAPIPLEDHAENKVDILEMLQKAKVDLKPLLSSLSANKEKLKESSHSGVVLSVEEVEAGLKGLKVDQQVKNSTPFMAEHLEETLSAVTNNRQLKKDGDMTAFNKLVSTMKASGTLPSQPKVSRNLESHLMSPAEIPGQPVPKNILQELLGQPVQRPASSNLLSGLMGSLEPTTSLLGQRAPSPPLSQVFQTRAASADYLRPRIPSPIGFTPGPQQLLGDPFQGMRKPMSPITAQMSQLELQQAALEGLALPHDLAVQAANFYQPGFGKPQVDRTRDGFRNRQQRVTKSPAPVHRGNSSSPAPAASITSMLSPSFTPTSVIRKMYESKEKSKEEPASGKAALGDSKEDTQKASEENLLSSSSVPSADRDSSPTTNSKLSALQRSSCSTPLSQANRYTKEQDYRPKATGRKTPTLASPVPTTPFLRPVHQVPLVPHVPMVRPAHQLHPGLVQRMLAQGVHPQHLPSLLQTGVLPPGMDLSHLQGISGPILGQPFYPLPAASHPLLNPRPGTPLHLAMVQQQLQRSVLHPPGSGSHAAAVSVQTTPQNVPSRSGLPHMHSQLEHRPSQRSSSPVGLAKWFGSDVLQQPLPSMPAKVISVDELEYRQ
interaction with 4EHP in cell lysates, endogenous binding partner (4EHP; HEK293T cell lysates, streptavidin pull-down): interacted with both eIF4E and 4EHP
interaction with eIF4E in cell lysates (eIF4E): interacted with both eIF4E and 4EHP

Kd (4EHP S99N used for ITC): 0.004 µM
Kd [1]: 0.055 µM
Molecule: TRIIYDRKFLMECRNSPVTKTPPRDLPTIPGVTS [4E-BP1 peptide, ITC]

binding result [2]: binds
Molecule: TRIIYDRKFLMECRNSPVTKTPPRDLPTIPGVTS (domain or fragment) [4E-BP1 peptide (residues T50–S83) with C-terminal GB1 tag, of the competition assays]

B3: 4EHP RE-LL: 4EHP R103L, E149L; auxiliary surface mutant (protein)
chain: MNNKFDALKDDDSGDHDQNEENSTQKDGEKEKTERDKNQSSSKRKAVVPGPAEHPLQYNYTFWYSRRTPGRPTSSQSYEQNIKQIGTFASVEQFWRFYSHMVLPGDLTGHSDFHLFKEGIKPMWEDDANKNGGKWIIRLRKGLASRCWLNLILAMLGEQFMVGEEICGAVVSVRFQEDIISIWNKTASDQATTARIRDTLRRVLNLPPNTIMEYKTHTDSIKMPGRLGPQRLLFQNLWKPRLNVP
binding to endogenous GYF2 (endogenous GYF2): strongly reduced binding to endogenous GYF2
binding to endogenous GYF1 (endogenous GYF1): disrupted binding to endogenous GYF1

B4: 4EHP cap: 4EHP W124A; cap-binding pocket mutant (protein, UniProt O60573 1-245, looked up, variant W124A)
Eukaryotic translation …: MNNKFDALKDDDSGDHDQNEENSTQKDGEKEKTERDKNQSSSKRKAVVPGPAEHPLQYNYTFWYSRRTPGRPTSSQSYEQNIKQIGTFASVEQFWRFYSHMVRPGDLTGHSDFHLFKEGIKPMAEDDANKNGGKWIIRLRKGLASRCWENLILAMLGEQFMVGEEICGAVVSVRFQEDIISIWNKTASDQATTARIRDTLRRVLNLPPNTIMEYKTHTDSIKMPGRLGPQRLLFQNLWKPRLNVP
binding to endogenous GYF2 (endogenous GYF2): still binds to GYF1/2

B5: 4EHP S99N: 4EHP S99N; dorsal surface mutant (protein, UniProt O60573 1-245, looked up, variant S99N)
Eukaryotic translation …: MNNKFDALKDDDSGDHDQNEENSTQKDGEKEKTERDKNQSSSKRKAVVPGPAEHPLQYNYTFWYSRRTPGRPTSSQSYEQNIKQIGTFASVEQFWRFYNHMVRPGDLTGHSDFHLFKEGIKPMWEDDANKNGGKWIIRLRKGLASRCWENLILAMLGEQFMVGEEICGAVVSVRFQEDIISIWNKTASDQATTARIRDTLRRVLNLPPNTIMEYKTHTDSIKMPGRLGPQRLLFQNLWKPRLNVP
binding to endogenous GYF2 (endogenous GYF2): Binding of GYF2 was not affected by the S99N mutation
